STAT1 act-1 – STAT1 signaling activators, primary screen, cell-based, HTS, luciferase reporter. NIH 3T3 STAT1-luciferase reporter, IFN-gamma, luminescence; 100% = IFN-gamma alone, no compound. activation (% of control), % at 5.5 µM. 200,000 tested, 2.6% active. AID 932, 2007;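 active = activation above the screen-wide mean activation plus 3 SD, cut at about 130% in these data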;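 note: raw ratio to IFN-gamma control signal so 100% means no change and 0% no light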
NF-kB neuron act – activators of NF-kB expression in neurons, primary screen, cell-based, HTS; human neuronal cells, NF-kB reporter expression; stronger effect = higher value; fold change at 12.5 µM; 190,000 tested, 1.6% active; in the data active = fold change above about 3.3
Pf gametocyte – late stage P. falciparum gametocyte viability inhibitors, primary screen, ATP luminescence, HTS. AID 743093, 2013. 150,000 tested, 0.065% active. inhibition, % at 10.9 µM. P. falciparum stage V gametocytes, 24 h;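 active = inhibition above the mean plus 3 SD of compounds within the control limits, set per campaign, cut at about 38% in these data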;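 note: 0% = DMSO wells and 100% = medium only without gametocytes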
APP 5'UTR act – activators of APP 5'UTR luciferase reporter, primary screen, SH-SY5Y cells | 190,000 tested, 1% active | activation, % at 2 µM | SH-SY5Y APP 5'UTR luciferase reporter, luminescence; zero percent = DMSO vehicle wells;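 active = activation above a set limit, based on mean plus 3 SD of controls, cut at about 140% in these data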
STAT3 act-1 – IL-6 driven STAT3 reporter potentiators, primary screen, U3A cells, luciferase, luminescence, MLSCN library; IL-6 STAT3-luciferase reporter; 100% = signal with IL-6 EC80 alone; activation (% of control), % at 5.6 µM; 190,000 tested, 0.91% active;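 active = activation above the screen-wide mean of compound activation plus 3 SD, cut at about 130% in these data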;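 note: 0% = background luminescence of wells with medium and substrate only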
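Test system: STAT3-luciferase reporter U3A cells; Detection: reporter luminescence signal; Times: 1 h compound pre-exposure, 6 h IL-6 stimulation, 37 °C; Benchmarks: IL-6-only high control; Also added: IL-6 stimulus at 33 ng/mL final.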
STAT1 inh – STAT1 signaling inhibitors, primary screen, cell-based, HTS, luciferase reporter; NIH 3T3 STAT1-luciferase reporter, IFN-gamma, luminescence; inhibition, % at 5.5 µM; 200,000 tested, 0.35% active; AID 920, 2007;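 active = inhibition above a set limit, the mean inhibition across all tested compounds plus 3 SD, cut at about 34% in these data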;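 note: 0% = IFN-gamma with DMSO and 100% = IFN-gamma with 300 µM nifuroxazide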
STAT3 act-2 – STAT3 reporter potentiators, retest of hits, confirmation, U3A cells, luciferase, luminescence; shares compounds with STAT3 act-1; IL-6 potentiation; U3A cells lack STAT1; 100 means same as IL-6 alone; potentiation (% of control), % at 5.7 µM; 1,200 tested, 64% active; AID 1267, 2008;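 active = percent activation of the STAT3 luciferase reporter above a set limit taken from the earlier primary screen, cut at about 130% in these data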;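 note: 0% = background signal of medium plus substrate and 100% = median of IL-6 with DMSO wells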
NFkB act 2 – NF-kB reporter activators in human cells, counter-screen for STAT3 activator project. shares compounds with STAT3 act-1. NF-kappaB reporter activation. activation (% of control), % at 5.7 µM. 1,200 tested, 11% active. AID 1309, 2008; in the data active = activation above about 120%;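 note: reporter induced by TNF-alpha stimulation; 100% = median of stimulated DMSO wells and 0% = no signal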
STAT1 act-2 – STAT1 reporter activators, IFN-gamma induced, counter-screen for STAT3 activator project, cell-based, NIH 3T3, luciferase luminescence. shares compounds with STAT3 act-1. NIH 3T3 STAT1-luciferase reporter. activation (% of control), % at 5.7 µM. 1,200 tested, 13% active. AID 1318, 2008;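 active = activation above the solvent-only control well mean plus 3 SD, set per screening run, cut at about 120% in these data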;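 note: 100% = IFN-gamma with DMSO median signal so 100% means no change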
* marks the source's active call; other numbers are inactive results; / = no result given. Compounds with a hit are over-represented: about 3.9% of the library has one in this group of screens.

SMILES	STAT1 act-1	NF-kB neuron act	Pf gametocyte	APP 5'UTR act	STAT3 act-1	STAT1 inh	STAT3 act-2	NFkB act 2	STAT1 act-2
COC(=O)c1ccccc1S(=O)(=O)Nc1ccc2cn[nH]c2c1	107	1.1	/	9	143*	-8	129	106	103
O=C(Cc1c[nH]c2ccccc12)OCC(=O)c1ccccc1	103	1.3	/	-16	136*	-3	132	104	93
COc1cc(/C=N/NS(=O)(=O)c2ccc3ccccc3c2)ccc1OCc1ccc(C(=O)O)cc1	/	/	12	/	/	/	/	/	/
CC(C)C1N(C(=O)CN2CCCCC2)CCN1S(=O)(=O)c1ccccc1 (stereo not given)	100	/	27	12	107	0	/	/	/
O=C(CSc1nc(Nc2ccccc2)nc(N2CCOCC2)n1)Nc1ccc([N+](=O)[O-])cc1	95	1.8	/	-15	99	6	/	/	/
COc1ccc(-n2c(SCC(=O)NCc3ccco3)nc3c([nH]c4ccccc43)c2=O)cc1	84	1	/	11	154*	17	137*	104	106
O=C(CCc1ccccc1)N1CCN(Cc2ccc(F)cc2Cl)CC1	/	/	-15	/	/	/	/	/	/
COc1ccc(Cl)cc1NC(=O)Nc1ccc(Br)cn1	92	1	/	-8	160*	7	144*	101	90
Cc1cc(-c2ccccc2)nc(N/N=C/c2ccccc2F)n1	/	/	-18	/	/	/	/	/	/
CCOc1ccc(NC(=O)C(C)Oc2ccccc2C(=O)Nc2ccc(C)c(Cl)c2)cc1 (stereo not given)	109	1.1	/	-13	149*	-10	137*	111	103
O=Cc1ccc2cccnc2n1	106	0.88	/	-1	148*	-7	146*	106	103
CCc1cccc(C)c1NC(=O)CSc1nnc(CCCOc2ccc(Cl)cc2Cl)n1C	94	1.1	1	-14	108	9	/	/	/
c1ccc(-n2ncc3c(NCc4cccnc4)ncnc32)cc1	117	1.9	/	52	101	-19	/	/	/
COc1ccc(Br)cc1C(=O)Nc1ccccc1-c1ccccc1	96	0.85	/	2	138*	4	135*	102	96
Cc1[nH]n(-c2ccccc2)c(=O)c1/C=C1/C=c2ccccc2=N1	101	1.4	/	20	156*	-2	170*	101	100
COc1ccc(OC)c(Nc2nc3nonc3nc2N2CCCCC2)c1	96	1.1	/	-9	163*	4	99	112	113
COc1cc(C(=S)N2CCCC2)cc(Cl)c1OCC(=O)Nc1ccc(C)cc1C	94	1.3	/	-14	92	9	/	/	/
COc1ccc2c(c1)c1nnc(SC)nc1n2C	124	1.3	/	11	160*	-27	171*	113	128*
CCCc1nnc(N2C(=O)c3cccc4cccc(c34)C2=O)s1	93	0.87	5	16	160*	7	146*	101	90
COc1cc(/C=N/N(C)S(=O)(=O)c2ccc(C)cc2)cc([N+](=O)[O-])c1O	/	/	0	/	/	/	/	/	/
O=[N+]([O-])c1ccc(-c2cnc[nH]2)cc1	/	/	-8	/	/	/	/	/	/
COc1cc(C(=O)Nc2ccc(S(=O)(=O)N(C)c3ccccc3)cc2)cc(OC)c1OC	109	0.48	-3	3	100	-10	/	/	/
O=C(N/N=C/c1c[nH]c2ccccc12)c1[nH]c2ccc(Br)cc2c1-c1ccccc1	109	3.6*	-12	-92	150*	-9	115	157*	107
CCCCNC(=O)c1c(N)n(/N=C/c2ccccn2)c2nc3ccccc3nc12	98	0.79	/	2	86	2	/	/	/
CCC(C)(C)n1nnnc1CN1CCc2ccccc21	100	1.2	7	-3	145*	-4	126	105	103
SMILES	STAT1 act-1	NF-kB neuron act	Pf gametocyte	APP 5'UTR act	STAT3 act-1	STAT1 inh	STAT3 act-2	NFkB act 2	STAT1 act-2
Cc1c(/C=N\NC(=O)C2COc3ccccc3O2)c2ccccc2n1C (stereo not given)	95	3.2	3	-91	139*	6	98	111	107
Cc1ccc(C2=CC(c3cccs3)n3nnnc3N2)cc1 (stereo not given)	95	1.9	/	17	147*	0	127	109	101
Oc1oc(-c2ccccc2)nc1/C=N/c1nccs1	114	1.8	/	15	84	-15	/	/	/
COc1cc(/C=C2\SC(N)=NC2=O)ccc1OCC(=O)Nc1ccc(C)cc1	78	1.4	3	12	643*	24	435*	130*	85
COc1ccc(-n2nc([N+](=O)[O-])c(=NCCc3ccc(C)cc3)n2O)cc1	104	1.3	-13	7	104	-6	/	/	/
COC(=O)c1c(C)[nH]c(C(=O)CN2CCOCC2)c1C	91	1.1	/	0	139*	10	138*	108	99
CCCCNC(=O)c1cc2c(-c3ccc(Cl)cc3)nn(C)c2s1	101	0.92	/	-1	138*	-2	151*	111	105
Cc1csc(C(=O)NN)c1N(C)C	/	/	14	/	/	/	/	/	/
COc1ccc(S(=O)(=O)Nc2cc3c(cc2C(C)=O)OCO3)cc1	97	1.2	18	-14	101	3	/	/	/
Cc1nnc(SCc2nc3ccccc3s2)n1-c1ccccc1	112	1.1	/	85	147*	-15	149*	113	134*
COc1cccc(-c2cc(C(F)(F)F)c3c(N)c(C#N)sc3n2)c1	103	1.1	/	-1	153*	-4	134*	97	101
CCOC(=O)C1(CC2CC2)CCN(C(=O)c2cccnc2C)CC1	114	1.3	3	8	102	-17	/	/	/

Screening data as filed in PubChem.
